# From ChEMBL document CHEMBL1124813, “Synthesis and antiinflammatory activity of novel 12 beta-substituted analogues of betamethasone” (1990)
# “And” between values parts separate entries of the source, which are not always exact repeats. Equal entries are not always repeated.
# Columns and labels:
# Assay type in all cases: functional
# [1] = test system: Mus musculus; assay: Topical Antiinflammatory activity was measured in the TPA induced mouse ear edema assay at 300 ugm/mouse.
# Summary of the method: (§1)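 Mouse ear edema induced by topical TPA at 8.8 nmol/mouse, with the test steroid applied topically to the ear.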
# [2] = test system: Mus musculus; assay: Systemic Antiinflammatory activity was measured in the TPA induced mouse ear edema assay at 300 ugm/mouse.
# Summary of the method: (§2)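 Systemic absorption was assessed by the contralateral ear assay. Ear edema was induced with TPA (8.8 nmol/mouse) and scored on the ear opposite the one receiving the topical corticoid.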
# [3] = test system: Mus musculus; assay: Topical Antiinflammatory activity was measured in the TPA induced mouse ear edema assay at 200 ug/mouse.; summary of the method: as §1
# [4] = test system: Mus musculus; assay: ED100 of was measured in the TPA induced mouse ear edema assay.; summary of the method: as §1
# [5] = test system: Mus musculus; assay: Systemic Antiinflammatory activity was measured in the TPA induced mouse ear edema assay at 50 ug/mouse.; summary of the method: as §2
# [6] = test system: Mus musculus; assay: Systemic Antiinflammatory activity was measured in the TPA induced mouse ear edema assay at 100 ug/mouse.; summary of the method: as §2
# [7] = organism: Mus musculus; assay: Percentage systemic effect to assess the degree of absorption was measured at 300 ugm/mouse.
# Summary of the method: (§3)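 Systemic effect was measured after repeated topical high-dose applications to the mouse ear. Thymic involution was read as loss of thymus weight (n = 6). Adrenal suppression was read as inhibition of the stress-induced rise in plasma cortisol (n = 6).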
# [8] = organism: Mus musculus; assay: Percentage systemic effect to assess the degree of absorption was measured at 100 ug/mouse.; summary of the method: as §3
# [9] = test system: Mus musculus; assay: Topical Antiinflammatory activity was measured in the TPA induced mouse ear edema assay at 100 ug/mouse.; summary of the method: as §1
# [10] = organism: Mus musculus; assay: Percentage systemic effect to assess the degree of absorption was measured at 50 ug/mouse.; summary of the method: as §3
# [11] = organism: Mus musculus; assay: Percentage systemic effect to assess the degree of absorption was measured at 200 ug/mouse.; summary of the method: as §3
# [12] = test system: Mus musculus; assay: Topical Antiinflammatory activity was measured in the TPA induced mouse ear edema assay at 50 ug/mouse.; summary of the method: as §1
# [13] = test system: Mus musculus; assay: Systemic Antiinflammatory activity was measured in the TPA induced mouse ear edema assay at 200 ug/mouse.; summary of the method: as §2
# [14] = organism: Mus musculus; assay: Percentage systemic effect to assess the degree of absorption was measured at 50 ug/mouse; summary of the method: as §3
# [15] = test system: Mus musculus; assay: Systemic Antiinflammatory activity was measured in the TPA induced mouse ear edema assay at 50 ug/mouse; summary of the method: as §2
# [16] = test system: Mus musculus; assay: Systemic Antiinflammatory activity was measured in the TPA induced mouse ear edema assay at 2.5 ug/mouse; summary of the method: as §2
# [17] = test system: Mus musculus; assay: Topical Antiinflammatory activity was measured in the TPA induced mouse ear edema assay at 75 ug/mouse.; summary of the method: as §1
# [18] = test system: Mus musculus; assay: Systemic Antiinflammatory activity was measured in the TPA induced mouse ear edema assay at 25 ug/mouse; summary of the method: as §2
# [19] = organism: Mus musculus; assay: Percentage systemic effect to assess the degree of absorption was measured 25 ug/mouse; summary of the method: as §3
# [20] = organism: Mus musculus; assay: Percentage systemic effect to assess the degree of absorption was measured 75 ug/mouse; summary of the method: as §3
# [21] = test system: Mus musculus; assay: Systemic Antiinflammatory activity was measured in the TPA induced mouse ear edema assay at 75 ug/mouse; summary of the method: as §2
# [22] = test system: Mus musculus; assay: Topical Antiinflammatory activity was measured in the TPA induced mouse ear edema assay at 2.5 ug/mouse.; summary of the method: as §1
# [23] = organism: Mus musculus; assay: Skin thickness of mouse was measured at 75 ug/mouse
# [24] = test system: Mus musculus; assay: Topical Antiinflammatory activity was measured in the TPA induced mouse ear edema assay at 25 ug/mouse.; summary of the method: as §1
# [25] = organism: Mus musculus; assay: Atrophogenicity potency was observed in mouse at 75 ug/mouse.
# [26] = test system: Mus musculus; assay: Systemic Antiinflammatory activity was measured in the TPA induced mouse ear edema assay at 10 ug/mouse.; summary of the method: as §2
# [27] = test system: Mus musculus; assay: Systemic Antiinflammatory activity was measured in the TPA induced mouse ear edema assay at 40 ugm/mouse.; summary of the method: as §2
# [28] = test system: Mus musculus; assay: Topical Antiinflammatory activity was measured in the TPA induced mouse ear edema assay at 40 ugm/mouse.; summary of the method: as §1
# [29] = organism: Mus musculus; assay: Percentage systemic effect to assess the degree of absorption was measured at 10 ug/mouse.; summary of the method: as §3
# [30] = organism: Mus musculus; assay: Percentage systemic effect to assess the degree of absorption was measured 40 ugm/mouse.; summary of the method: as §3
# [31] = test system: Mus musculus; assay: Topical Antiinflammatory activity was measured in the TPA induced mouse ear edema assay at 10 ug/mouse.; summary of the method: as §1
# [32] = organism: Mus musculus; assay: Percentage systemic effect to assess the degree of absorption was measured at 40 ugm/mouse.; summary of the method: as §3
# [33] = organism: Mus musculus; assay: Percentage systemic effect to assess the degree of absorption was measured at 75 ug/mouse; summary of the method: as §3
# [34] = organism: Mus musculus; assay: Skin thickness of mouse was measured at 75 ug/mouse.
# [35] = organism: Mus musculus; assay: Percentage systemic effect to assess the degree of absorption was measured at 2.5 ug/mouse; summary of the method: as §3
# [36] = organism: Mus musculus; assay: Skin thickness of mouse was measured at 300 ugm/mouse.
# [37] = organism: Mus musculus; assay: Atrophogenicity potency was observed in mouse at given dose at 300 ugm/mouse.
# [38] = organism: Mus musculus; assay: Atrophogenicity potency was observed in mouse at 200 ug/mouse.
# [39] = organism: Mus musculus; assay: Skin thickness of mouse was measured at 200 ug/mouse
compound,measurement,setting,value
CCC(=O)OCC(=O)[C@@]1(OC(=O)CC)[C@@H](C)C[C@H]2C3CCC4=CC(=O)C=C[C@]4(C)[C@@]3(Br)[C@@H](O)[C@@H](OC(=O)c3ccco3)[C@@]21C (stereo partly drawn),Potency,[1],69%
same,Potency,[2],0%
CCC(=O)OCC(=O)[C@@]1(OC(=O)CC)[C@@H](C)C[C@H]2C3CCC4=CC(=O)C=C[C@]4(C)[C@@]3(Br)[C@@H](O)[C@@H](O)[C@@]21C (stereo partly drawn),Potency,[3],91%
same,Potency,[1],99%
same,ED100,[4],325 µg
same,Potency,[5],16%
same,Potency,[6],17%
same,Systemic effect,[7],7% and 15%
same,Systemic effect,[8],0% and 14%
same,Potency,[9],86%
same,Systemic effect,[10],7% and 12%
same,Systemic effect,[11],7% and 15%
same,Potency,[12],57%
same,Potency,[2],22%
same,Potency,[13],17%
CCC(=O)OCC(=O)[C@@]1(OC(=O)CC)[C@@H](C)C[C@H]2C3CCC4=CC(=O)C=C[C@]4(C)[C@@]3(Br)[C@@H](O)[C@@H](OC(=O)CC)[C@@]21C (stereo partly drawn),Potency,[3],70%
same,Potency,[1],96%
same,ED100,[4],325 µg
same,Potency,[6],0%
same,Systemic effect,[8],6%
same,Potency,[9],45%
same,Systemic effect,[14],2%
same,Systemic effect,[11],2% and 0%
same,Potency,[12],36%
same,Potency,[15],0%
same,Potency,[2],0%
same,Potency,[13],0%
CCC(=O)OCC(=O)[C@@]1(OC(=O)CC)[C@@H](C)C[C@H]2[C@@H]3CCC4=CC(=O)C=C[C@]4(C)[C@@]3(Cl)[C@@H](O)C[C@@]21C [BECLOMETHASONE DIPROPIONATE],Potency,[16],12%
same,ED100,[4],110 µg
same,Potency,[17],93%
same,Potency,[18],40%
same,Systemic effect,[19],52% and 32%
same,Systemic effect,[20],67% and 36%
same,Potency,[21],52%
same,Potency,[22],60%
same,Skin thickness,[23],8.12
same,Potency,[24],78%
same,Potency,[25],51%
CCC(=O)OCC(=O)[C@@]1(OC(=O)CC)[C@@H](C)C[C@H]2C3CCC4=CC(=O)C=C[C@]4(C)[C@@]3(F)[C@@H](O)[C@@H](O)[C@@]21C (stereo partly drawn),ED100,[4],140 µg
same,Potency,[6],19%
same,Systemic effect,[8],21% and 30%
same,Potency,[26],7%
same,Potency,[27],11%
same,Potency,[28],60%
same,Potency,[9],82%
same,Systemic effect,[29],9% and 1%
same,Systemic effect,[30],13% and 10%
same,Potency,[31],46%
CCC(=O)OCC(=O)[C@@]1(OC(=O)CC)[C@@H](C)C[C@H]2C3CCC4=CC(=O)C=C[C@]4(C)[C@@]3(F)[C@@H](O)[C@@H](OC(=O)CC)[C@@]21C (stereo partly drawn),Potency,[3],77%
same,ED100,[4],400 µg
same,Systemic effect,[32],1% and 6%
same,Potency,[6],0%
same,Systemic effect,[8],4% and 0%
same,Potency,[26],0%
same,Potency,[27],0%
same,Potency,[28],50%
same,Potency,[9],69%
same,Systemic effect,[29],0%
same,Potency,[13],0%
same,Potency,[31],21%
CCCC(=O)O[C@@H]1[C@H](O)[C@@]2(Br)C(CCC3=CC(=O)C=C[C@@]32C)[C@@H]2C[C@H](C)[C@](OC(=O)CC)(C(=O)COC(=O)CC)[C@@]12C (stereo partly drawn),Potency,[1],68%
same,Potency,[2],0%
CCC(=O)OCC(=O)[C@@]1(OC(=O)CC)[C@@H](C)C[C@H]2C3CCC4=CC(=O)C=C[C@]4(C)[C@@]3(Br)[C@@H](O)[C@@H](OC(=O)CC(C)C)[C@@]21C (stereo partly drawn),Potency,[1],54%
same,Potency,[2],0%
CCC(=O)OCC(=O)[C@@]1(OC(=O)CC)[C@@H](C)C[C@H]2[C@@H]3CCC4=CC(=O)C=C[C@]4(C)[C@@]3(F)[C@@H](O)C[C@@]21C [BETAMETHASONE DIPROPIONATE],Systemic effect,[33],87% and 37%
same,Potency,[16],27%
same,ED100,[4],110 µg
same,Skin thickness,[34],9.39
same,Potency,[17],93%
same,Systemic effect,[35],30% and 12%
same,Potency,[18],30%
same,Potency,[21],72%
same,Potency,[22],59%
same,Potency,[24],76%
same,Potency,[25],43%
CCC(=O)OCC(=O)[C@@]1(OC(=O)CC)[C@@H](C)C[C@H]2C3CCC4=CC(=O)C=C[C@]4(C)[C@@]3(Cl)[C@@H](O)[C@@H](OC(=O)CC)[C@@]21C (stereo partly drawn),Potency,[3],71%
same,Skin thickness,[36],16.5
same,Potency,[1],84%
same,ED100,[4],400 µg
same,Potency,[6],0%
same,Systemic effect,[8],5%
same,Potency,[9],53%
same,Systemic effect,[14],4% and 5%
same,Systemic effect,[11],0% and 6%
same,Potency,[12],47%
same,Potency,[15],0%
same,Potency,[2],0%
same,Potency,[13],0%
same,Potency,[37],0.1%
CCC(=O)OCC(=O)[C@@]1(OC(=O)CC)[C@@H](C)C[C@H]2C3CCC4=CC(=O)C=C[C@]4(C)[C@@]3(Br)[C@@H](O)[C@@H](OC(=O)c3ccccc3)[C@@]21C (stereo partly drawn),Potency,[1],84%
same,Potency,[2],0%
CCC(=O)OCC(=O)[C@@]1(OC(=O)CC)[C@@H](C)C[C@H]2C3CCC4=CC(=O)C=C[C@]4(C)[C@@]3(Cl)[C@@H](O)[C@@H](O)[C@@]21C (stereo partly drawn),ED100,[4],160 µg
same,Potency,[6],21%
same,Systemic effect,[8],5% and 14%
same,Potency,[26],0%
same,Potency,[27],5%
same,Potency,[38],15.7%
same,Potency,[28],67%
same,Potency,[9],81%
same,Skin thickness,[39],13.92
same,Systemic effect,[29],4% and 2%
same,Systemic effect,[30],0% and 13%
same,Potency,[31],41%
